Structures are written as SMILES.

The first assay deals with T1, OR14A16 (Homo sapiens) (UniProt Q8NHC5).
T1 sequence (whole entry): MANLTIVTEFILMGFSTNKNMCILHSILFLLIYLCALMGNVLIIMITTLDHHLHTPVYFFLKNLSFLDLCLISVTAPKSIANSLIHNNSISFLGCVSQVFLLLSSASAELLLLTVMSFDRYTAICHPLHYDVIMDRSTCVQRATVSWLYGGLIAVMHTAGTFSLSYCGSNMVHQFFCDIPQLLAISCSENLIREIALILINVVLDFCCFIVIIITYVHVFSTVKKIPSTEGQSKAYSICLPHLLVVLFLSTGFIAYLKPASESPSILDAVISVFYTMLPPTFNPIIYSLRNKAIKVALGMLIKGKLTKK
The note with it: stereoisomer not certain. Summed up:
(§1)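 Values were gathered from published papers (main text and supplementary material), with extra details requested from the original authors when needed, and checked for typos and inconsistencies. Each receptor–molecule pair is called responsive (active) if the original authors judged the measured signal statistically different from baseline, and non-responsive (inactive) otherwise. Assay methods varied by source, often transient mammalian cell-line luciferase assays. Recorded details include cell line, G-protein, co-transfected protein and tags.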
For the molecule `CCCCC(S)C(C)CO` (stereo not drawn), the “odorant receptor agonist call” value is “inactive”.
On the same count and under the same terms, with `CC(CO)CS` (stereo not drawn) the entry was “inactive”; with `CCC1OC(=O)C(O)=C1C` (stereo not drawn), “inactive”; with `CC1CCCCCCCCCCCCC(=O)C1` (stereo not drawn), “inactive”.
Same read-out and setting: with `CC1=C(O)C(=O)OC1C` (stereo not drawn) the entry was “inactive”.
On the same count and under the same terms, with `CCCCCC(S)C(C)CO` (stereo not drawn) the entry was “inactive”.
For the molecule `CCCCCC(=O)C(C)C(C)=O` (stereo not drawn), the “odorant receptor agonist call” value is “inactive”.
On the same count and under the same terms, with `CCCC(S)CCOC(C)=O` (stereo not drawn) the entry was “inactive”.
Still for that read-out and setting: with `CCCCCCC=CCCC=O` the entry was “inactive”; with `CCC(S)C(C)CO` (stereo not drawn), “inactive”.
Still for that read-out and setting: with `CC1=C(O)C(=O)C(C)O1` (stereo not drawn) the entry was “inactive”; with `CCC1OC(C)=C(O)C1=O` (stereo not drawn), “inactive”; with `CC1=NC(C)C(C)S1` (stereo not drawn), “inactive”.
In the case of `Cc1cnc(C)c(C)n1`, the “odorant receptor agonist call” value was “inactive”.
On the same count and under the same terms, with `CC(=O)c1c(C)c([N+](=O)[O-])c(C(C)(C)C)c([N+](=O)[O-])c1C` the entry was “inactive”.

The next assay concerns the target T2, OR14A2 (Homo sapiens) (UniProt Q96R54).
T2 sequence (whole entry): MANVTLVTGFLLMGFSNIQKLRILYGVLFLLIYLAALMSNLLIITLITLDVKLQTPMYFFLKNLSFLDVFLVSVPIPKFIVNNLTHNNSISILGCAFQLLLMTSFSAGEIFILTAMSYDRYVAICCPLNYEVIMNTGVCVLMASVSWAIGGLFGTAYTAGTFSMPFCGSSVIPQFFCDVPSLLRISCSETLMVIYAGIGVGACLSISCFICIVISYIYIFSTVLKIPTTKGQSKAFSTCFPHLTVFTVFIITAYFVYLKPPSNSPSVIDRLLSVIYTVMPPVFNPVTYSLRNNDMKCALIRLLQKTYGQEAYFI
To be noted: stereoisomer not certain. Summed up:
as §1
Regarding `CCCCC(S)C(C)CO` (stereo not drawn), the “odorant receptor agonist call” value was “inactive”.
Turning to `CC(CO)CS` (stereo not drawn), the “odorant receptor agonist call” value was “inactive”.
On the same count and under the same terms, with `CCC1OC(=O)C(O)=C1C` (stereo not drawn) the entry was “inactive”; with `CC1CCCCCCCCCCCCC(=O)C1` (stereo not drawn), “inactive”; with `CC1=C(O)C(=O)OC1C` (stereo not drawn), “inactive”.
The same measure, in the same setting: with `CCCCCC(S)C(C)CO` (stereo not drawn) the entry was “inactive”; with `CCCCCC(=O)C(C)C(C)=O` (stereo not drawn), “inactive”.
As for `CCCC(S)CCOC(C)=O` (stereo not drawn), the “odorant receptor agonist call” value is “inactive”.
In the case of `CCCCCCC=CCCC=O`, the “odorant receptor agonist call” value is “inactive”.
Still for that read-out and setting: with `CCC(S)C(C)CO` (stereo not drawn) the entry was “inactive”.
As for `CC1=C(O)C(=O)C(C)O1` (stereo not drawn), the “odorant receptor agonist call” value is “inactive”.
Still for that read-out and setting: with `CCC1OC(C)=C(O)C1=O` (stereo not drawn) the entry was “inactive”; with `CC1=NC(C)C(C)S1` (stereo not drawn), “inactive”.
Take `Cc1cnc(C)c(C)n1`: the “odorant receptor agonist call” value is “inactive”.
The same measure, in the same setting: with `CC(=O)c1c(C)c([N+](=O)[O-])c(C(C)(C)C)c([N+](=O)[O-])c1C` the entry was “inactive”.

Another assay deals with T3, OR14C36 (Homo sapiens) (UniProt Q8NHC7).
T3 sequence (whole entry): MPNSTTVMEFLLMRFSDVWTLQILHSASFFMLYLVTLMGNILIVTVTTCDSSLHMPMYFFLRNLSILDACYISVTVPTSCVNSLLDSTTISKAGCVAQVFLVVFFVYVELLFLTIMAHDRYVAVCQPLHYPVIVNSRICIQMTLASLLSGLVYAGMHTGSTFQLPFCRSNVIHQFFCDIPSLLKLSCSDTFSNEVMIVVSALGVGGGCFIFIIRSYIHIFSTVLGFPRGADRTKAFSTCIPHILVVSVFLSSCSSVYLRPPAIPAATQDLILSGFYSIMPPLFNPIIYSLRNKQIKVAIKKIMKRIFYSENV
To be noted: stereoisomer not certain. Summed up: as §1
As to `CCCCC(S)C(C)CO` (stereo not drawn), the “odorant receptor agonist call” value is “inactive”.
The same measure, in the same setting: with `CC(CO)CS` (stereo not drawn) the entry was “inactive”.
Same read-out and setting: with `CCC1OC(=O)C(O)=C1C` (stereo not drawn) the entry was “inactive”.
On the same count and under the same terms, with `CC1CCCCCCCCCCCCC(=O)C1` (stereo not drawn) the entry was “inactive”.
Regarding `CC1=C(O)C(=O)OC1C` (stereo not drawn), the “odorant receptor agonist call” value is “inactive”.
On to `CCCCCC(S)C(C)CO` (stereo not drawn), for which the “odorant receptor agonist call” value is “inactive”.
On the same count and under the same terms, with `CCCCCC(=O)C(C)C(C)=O` (stereo not drawn) the entry was “inactive”; with `CCCC(S)CCOC(C)=O` (stereo not drawn), “inactive”; with `CCCCCCC=CCCC=O`, “inactive”.
Same read-out and setting: with `CCC(S)C(C)CO` (stereo not drawn) the entry was “inactive”; with `CC1=C(O)C(=O)C(C)O1` (stereo not drawn), “inactive”.
Same read-out and setting: with `CCC1OC(C)=C(O)C1=O` (stereo not drawn) the entry was “inactive”; with `CC1=NC(C)C(C)S1` (stereo not drawn), “inactive”; with `Cc1cnc(C)c(C)n1`, “inactive”.
On to `CC(=O)c1c(C)c([N+](=O)[O-])c(C(C)(C)C)c([N+](=O)[O-])c1C`, for which the “odorant receptor agonist call” value was “inactive”.

In a further assay the target is T4, OR14I1 (Homo sapiens) (UniProt A6ND48).
T4 sequence (whole entry): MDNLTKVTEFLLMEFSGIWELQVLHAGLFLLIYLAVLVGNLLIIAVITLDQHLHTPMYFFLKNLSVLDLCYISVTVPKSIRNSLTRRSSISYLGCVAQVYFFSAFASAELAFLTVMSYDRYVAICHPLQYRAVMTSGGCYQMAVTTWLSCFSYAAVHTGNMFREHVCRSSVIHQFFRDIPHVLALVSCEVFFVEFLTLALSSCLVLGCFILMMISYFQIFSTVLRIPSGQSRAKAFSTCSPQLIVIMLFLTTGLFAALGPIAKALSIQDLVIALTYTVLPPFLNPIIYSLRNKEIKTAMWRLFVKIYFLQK
To be noted: stereoisomer not certain. Summed up: as §1
Regarding `CCCCC(S)C(C)CO` (stereo not drawn), the “odorant receptor agonist call” value is “inactive”.
On the same count and under the same terms, with `CC(CO)CS` (stereo not drawn) the entry was “inactive”; with `CCC1OC(=O)C(O)=C1C` (stereo not drawn), “inactive”.
For `CC1CCCCCCCCCCCCC(=O)C1` (stereo not drawn), the “odorant receptor agonist call” value was “inactive”.
Same read-out and setting: with `CC1=C(O)C(=O)OC1C` (stereo not drawn) the entry was “inactive”; with `CCCCCC(S)C(C)CO` (stereo not drawn), “inactive”; with `CCCCCC(=O)C(C)C(C)=O` (stereo not drawn), “inactive”.
Take `CCCC(S)CCOC(C)=O` (stereo not drawn): the “odorant receptor agonist call” value was “inactive”.
The same measure, in the same setting: with `CCCCCCC=CCCC=O` the entry was “inactive”; with `CCC(S)C(C)CO` (stereo not drawn), “inactive”; with `CC1=C(O)C(=O)C(C)O1` (stereo not drawn), “inactive”.
`CCC1OC(C)=C(O)C1=O` (stereo not drawn): the “odorant receptor agonist call” value is “inactive”.
Same read-out and setting: with `CC1=NC(C)C(C)S1` (stereo not drawn) the entry was “inactive”.
Same read-out and setting: with `Cc1cnc(C)c(C)n1` the entry was “inactive”.
Same read-out and setting: with `CC(=O)c1c(C)c([N+](=O)[O-])c(C(C)(C)C)c([N+](=O)[O-])c1C` the entry was “inactive”.

The next assay has as its target T5, OR14J1 (Homo sapiens) (UniProt Q9UGF5).
T5 sequence (whole entry): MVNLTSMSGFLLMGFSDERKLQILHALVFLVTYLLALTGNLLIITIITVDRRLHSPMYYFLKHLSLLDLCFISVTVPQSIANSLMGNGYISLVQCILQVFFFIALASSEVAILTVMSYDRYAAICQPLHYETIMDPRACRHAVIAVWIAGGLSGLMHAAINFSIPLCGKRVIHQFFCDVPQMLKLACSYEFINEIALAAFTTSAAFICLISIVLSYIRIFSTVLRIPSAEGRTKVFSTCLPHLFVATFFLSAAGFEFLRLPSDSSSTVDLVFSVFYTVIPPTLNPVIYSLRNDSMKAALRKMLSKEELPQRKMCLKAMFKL
The note with it: stereoisomer not certain. Summed up:
as §1
In the case of `CCCCC(S)C(C)CO` (stereo not drawn), the “odorant receptor agonist call” value was “inactive”.
Consider `CC(CO)CS` (stereo not drawn), for which the “odorant receptor agonist call” value is “active”.
On to `CCC1OC(=O)C(O)=C1C` (stereo not drawn), for which the “odorant receptor agonist call” value was “inactive”.

The values above are taken from the M2OR odorant receptor database.
